Assays:
[1] = test system: Plasmodium falciparum; assay: Antiplasmodial activity against chloroquine-resistant Plasmodium falciparum Dd2 infected in human erythrocytes assessed as reduction in microbial growth after 72 hrs by SYBR green I staining based fluorescence assay; format: functional, organism-based; settings: Dd2, Erythrocyte
Procedure, shortened: (§1)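 SYBR Green I assay: twofold serial dilutions on P. falciparum cultures at 1% parasitemia, 1% hematocrit, 37 °C, 5% CO₂, 72 h, max 0.1% DMSO. DMSO and CQ as growth and inhibition controls. Plates frozen at −80 °C, thawed, lysed in Tris/saponin/EDTA/Triton buffer with 0.01% SYBR Green I, 1 h dark at room temperature. Fluorescence read at 485 ex/530 em. EC50 by nonlinear dose–response fit.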

[2] = test system: HepG2; assay: Cytotoxicity against human HepG2 cells assessed as reduction in cell viability after 48 hrs by MTS assay; format: cell-based; settings: HepG2, 48 h
Procedure, shortened: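 HepG2 cells were seeded at 2250 per well and grown 24 h at 37 °C, 5% CO₂. Serial dilutions starting at 25 μM were added for a further 48 h. MTS was then added for 3 h at 37 °C and absorbance read at 490 nm. EC₅₀ came from nonlinear dose–response fits.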

[3] = Selectivity index, ratio of EC50 for cytotoxicity against human HepG2 cells to antiplasmodial activity against chloroquine-resistant Plasmodium falciparum Dd2; format: toxicity, cell-based; settings: read-out: Ratio EC50
[4] = Stability of compound in mouse liver microsomes assessed as parent compound remaining after 60 mins in presence of NADPH by LC-MS analysis; format: ADME, Microsome; settings: read-out: Stabilty
[5] = Resistant index, ratio of EC50 for antiplasmodial activity against chloroquine-resistant Plasmodium falciparum Dd2 to antiplasmodial activity against chloroquine-sensitive Plasmodium falciparum 3D7; format: functional
[6] = Stability of compound in mouse liver microsomes assessed as parent compound remaining at 1 uM after 60 mins in presence of NADPH by LC-MS analysis; format: ADME, Microsome; settings: 1 h
Procedure, shortened: (§2)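 Mouse liver microsomes (0.5 mg/mL final protein) in 0.1 M phosphate, pH 7.4, with compound at 1 μM, 37 °C with shaking. Aliquots were quenched in cold acetonitrile and centrifuged; LC–MS gave parent peak area at 60 min relative to 0 min.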

[7] = Intrinsic clearance in mouse liver microsomes assessed as parent compound at 1 uM after 60 mins in presence of NADPH by LC-MS analysis; format: ADME, Microsome; procedure, shortened: as §2
[8] = test system: Plasmodium falciparum; assay: Antiplasmodial activity against chloroquine-sensitive Plasmodium falciparum 3D7 infected in human erythrocytes assessed as reduction in microbial growth after 72 hrs by SYBR green I staining based fluorescence assay; format: functional, organism-based; settings: 3D7, Erythrocyte; procedure, shortened: as §1
[9] = Half life in mouse liver microsomes after 60 mins in presence of NADPH by LC-MS analysis; format: ADME, Microsome
[10] = Drug level in mouse liver microsomes treated with 6-chloro-2-(4-fluorostyryl)-N-(2-(4-methylpiperazin-1-yl)ethyl)quinolin-4-amine measured up to 60 mins by LC-MS analysis; format: ADME, Microsome; settings: 1 h
Procedure, shortened: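 Microsomal incubations: mouse liver microsomes at 0.5 mg/mL, 1 μM compound, pH 7.4 phosphate, 37 °C, NADPH-regenerating system. The metabolite mixture was analysed by LC–MS after 15, 30 and 60 min.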

In the case of `CCN(CC)CCCC(C)Nc1cc(/C=C/c2ccc([N+](=O)[O-])cc2)nc2ccc(OC)cc12` (stereo not given), the EC50 [1] is reported as 67 nM, the EC50 [2] is reported as 7020 nM and the selectivity ratio [3] is reported as 105. It also gave a remaining at 1 h [4] of 47.8%, a Ratio EC50 [5] of 0.6 and a Stabilty [6] of 36.7%. It also gave a CLH [7] of 33.4 µL/min/mg, an EC50 [8] of 119 nM and a half-life [9] of 56.2 min.
With `Fc1ccc(/C=C/c2cc(NCCN3CCNCC3)c3cc(Cl)ccc3n2)cc1` the Drug uptake [10] was “Active”.

Source: ChEMBL document CHEMBL4665829, “Synthesis, Structure-Activity Relationship, and Antimalarial Efficacy of 6-Chloro-2-arylvinylquinolines” (J Med Chem, 2020)
